Source: ChEMBL document CHEMBL3997808 (J Med Chem, 2017)

How the values were obtained:
[1] = Stability in dog microsomes measured up to 45 mins; type: ADME, Canis lupus familiaris, Microsome; conditions: 0.75 h
[2] = Stability in rat microsomes measured up to 45 mins; type: ADME, Microsome; conditions: 0.75 h
[3] = Drug metabolism in cynomolgus monkey hepatocytes assessed as 5-benzyl-1H-1,2,4-triazole-3-carboxylic acid formation at 10 uM measured up to 4 hrs; type: ADME, cell-based, Macaca fascicularis, Hepatocyte
Summary of the method: (§1)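 Compound at 10 μM was incubated with hepatocyte suspensions at 1 million cells/mL. Incubation ran at 37°C under 5% CO2:95% O2 for up to 4 h.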

[4] = Drug metabolism in human hepatocytes assessed as (S)-3-amino-5-methyl-2,3-dihydrobenzo[b][1,4]oxazepin-4(5H)-one formation at 10 uM measured up to 4 hrs; type: ADME, cell-based, Hepatocyte; summary of the method: as §1
[5] = Volume of distribution at steady state in rat at 1.1 mg/kg, iv; type: ADME, organism-based; conditions: in vivo, read-out: Vdss
[6] = Fraction unbound in human blood; type: ADME, tissue-based
[7] = Oral bioavailability in cynomolgus monkey at 1.9 mg/kg; type: ADME, organism-based, Macaca fascicularis; conditions: in vivo
[8] = Half-life in rat at 1.1 mg/kg, iv; type: ADME, organism-based; conditions: in vivo
[9] = Cmax in cynomolgus monkey at 1.9 mg/kg, po; type: ADME, organism-based, Macaca fascicularis; set-up: dose 1.9 mg/kg, route oral; conditions: in vivo
[10] = Drug metabolism in human hepatocytes assessed as glucuronide metabolite M553 formation at 10 uM measured up to 4 hrs; type: ADME, cell-based, Hepatocyte; summary of the method: as §1
[11] = Drug metabolism in cynomolgus monkey hepatocytes assessed as 5-(hydroxy(phenyl)methyl)-N-((S)-5-methyl-4-oxo-2,3,4,5-tetrahydrobenzo[b][1,4]oxazepin-3-yl)-1H-1,2,4-triazole-3-carboxamide formation at 10 uM measured up to 4 hrs; type: ADME, cell-based, Macaca fascicularis, Hepatocyte; summary of the method: as §1
[12] = Stability in human microsomes measured up to 45 mins; type: ADME, Microsome; conditions: 0.75 h
[13] = Drug metabolism in rat hepatocytes assessed as (S)-5-benzyl-N-(4-oxo-2,3,4,5-tetrahydrobenzo[b][1,4]oxazepin-3-yl)-1H-1,2,4-triazole-3-carboxamide formation at 10 uM measured up to 4 hrs; type: ADME, cell-based, Hepatocyte; summary of the method: as §1
Colon = assay: Drug uptake in Han Wistar rat colon at 2 mg/kg, iv administered as 4 hrs infusion; type: ADME, organism-based; conditions: in vivo
Summary of the method: (§2)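 Rats received a 4 h iv infusion, after which terminal tissue samples were collected. Parent drug concentrations were measured in each tissue and compared with blood levels.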

[14] = Oral bioavailability in rat at 2.1 mg/kg; type: ADME, organism-based; conditions: in vivo
Rattus norvegicus = assay: Toxicity in rat at 2 to 1000 mg/kg, po after 1 month; type: organism-based; conditions: in vivo, 730.5 h
[15] = Stability in cynomolgus monkey microsomes measured up to 45 mins; type: ADME, Macaca fascicularis, Microsome; conditions: 0.75 h
[16] = Drug metabolism in rat hepatocytes assessed as glucuronide metabolite M553 formation at 10 uM measured up to 4 hrs; type: ADME, cell-based, Hepatocyte; summary of the method: as §1
[17] = Cmax in rat at 2.1 mg/kg, po; type: ADME, organism-based; set-up: dose 2.1 mg/kg, route oral; conditions: in vivo
[18] = Drug metabolism in cynomolgus monkey hepatocytes assessed as glucuronide metabolite M569 formation at 10 uM measured up to 4 hrs; type: ADME, cell-based, Macaca fascicularis, Hepatocyte; summary of the method: as §1
[19] = Lipophilicity, log D of the compound at pH 7.4 by RP-HPLC method; type: physicochemical; conditions: buffer
Summary of the method: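 Chromatographic hydrophobicity index (CHI) log D at pH 7.4, calculated from the retention time in a fast-gradient reverse-phase HPLC run.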

[20] = Drug metabolism in rat hepatocytes assessed as (S)-3-amino-5-methyl-2,3-dihydrobenzo[b][1,4]oxazepin-4(5H)-one formation at 10 uM measured up to 4 hrs; type: ADME, cell-based, Hepatocyte; summary of the method: as §1
[21] = Inhibition of recombinant human cytochrome P450; type: ADME; conditions: recombinant enzyme
Blood = assay: Drug uptake in Han Wistar rat blood at 2 mg/kg, iv administered as 4 hrs infusion; type: ADME, organism-based; conditions: in vivo; summary of the method: as §2
[22] = Drug metabolism in cynomolgus monkey hepatocytes assessed as (S)-5-benzyl-N-(4-oxo-2,3,4,5-tetrahydrobenzo[b][1,4]oxazepin-3-yl)-1H-1,2,4-triazole-3-carboxamide formation at 10 uM measured up to 4 hrs; type: ADME, cell-based, Macaca fascicularis, Hepatocyte; summary of the method: as §1
MDR1 = assay: Permeability across dog MDCK cells expressing MDR1; type: ADME, cell-based, Canis lupus familiaris; conditions: read-out: permeability
[23] = Drug metabolism in rat hepatocytes assessed as 5-(hydroxy(phenyl)methyl)-N-((S)-5-methyl-4-oxo-2,3,4,5-tetrahydrobenzo[b][1,4]oxazepin-3-yl)-1H-1,2,4-triazole-3-carboxamide formation at 10 uM measured up to 4 hrs; type: ADME, cell-based, Hepatocyte; summary of the method: as §1

CN1C(=O)[C@@H](NC(=O)c2nnc(Cc3ccccc3)[nH]2)COc2ccccc21 [GSK2982772]
Stability [1]: Stable
Stability [2]: Stable
Drug metabolism [3]: Metabolite_Detected
Drug metabolism [4]: Metabolite_Detected
Vd [5]: 2.7 L/kg
fraction unbound [6]: 0.074
bioavailability [7]: 86%
half-life [8]: 3.9 h
Cmax [9]: 720 ng/mL
Drug metabolism [10]: Metabolite_Detected
Drug metabolism [11]: Metabolite_Detected
Stability [12]: Stable
Drug metabolism [13]: Metabolite_Detected
Drug uptake (Colon): Active
bioavailability [14]: 110%
Activity (Rattus norvegicus): Non-Toxic
Stability [15]: Stable
Drug metabolism [16]: Metabolite_Detected
Cmax [17]: 810 ng/mL
Drug metabolism [18]: Metabolite_Detected
chromatographic logD [19]: 3.8
Drug metabolism [20]: Metabolite_Detected
inhibition (INH) [21]: Not Active
Drug uptake (Blood): Active
Drug metabolism [22]: Metabolite_Detected
Papp (MDR1): 21 ×10⁻⁶ cm/s
Drug metabolism [23]: Metabolite_Detected
